Experimental data reported in ChEMBL document CHEMBL4321796, “Proteolysis Targeting Chimeras for the Selective Degradation of Mcl-1/Bcl-2 Derived from Nonselective Target Binding Ligands” (J Med Chem, 2019).
pIC50: −log10 of the molar value. Blank lines part the entries; values can stand above or below the molecule they belong to. Activity calls are given as the source filed them. The calls are words filed in the database; no cut-off is given here.

What was measured:
[1] = biological target: T1, Protein cereblon/Apoptosis regulator Bcl-2 (Homo sapiens, UniProt P10415+Q96SW2); test: Induction of CRBN-mediated Bcl-2 degradation in human HeLa cells by Western blot analysis; type: cell-based
Target sequence in this assay (P10415 whole entry, looked up): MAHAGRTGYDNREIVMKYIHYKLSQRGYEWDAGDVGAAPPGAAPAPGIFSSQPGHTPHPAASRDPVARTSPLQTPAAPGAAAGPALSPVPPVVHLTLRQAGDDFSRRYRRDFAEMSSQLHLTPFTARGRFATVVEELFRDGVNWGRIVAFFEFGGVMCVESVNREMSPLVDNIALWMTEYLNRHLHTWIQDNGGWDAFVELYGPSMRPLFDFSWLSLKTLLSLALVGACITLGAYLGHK
Target sequence in this assay (Q96SW2 whole entry, looked up): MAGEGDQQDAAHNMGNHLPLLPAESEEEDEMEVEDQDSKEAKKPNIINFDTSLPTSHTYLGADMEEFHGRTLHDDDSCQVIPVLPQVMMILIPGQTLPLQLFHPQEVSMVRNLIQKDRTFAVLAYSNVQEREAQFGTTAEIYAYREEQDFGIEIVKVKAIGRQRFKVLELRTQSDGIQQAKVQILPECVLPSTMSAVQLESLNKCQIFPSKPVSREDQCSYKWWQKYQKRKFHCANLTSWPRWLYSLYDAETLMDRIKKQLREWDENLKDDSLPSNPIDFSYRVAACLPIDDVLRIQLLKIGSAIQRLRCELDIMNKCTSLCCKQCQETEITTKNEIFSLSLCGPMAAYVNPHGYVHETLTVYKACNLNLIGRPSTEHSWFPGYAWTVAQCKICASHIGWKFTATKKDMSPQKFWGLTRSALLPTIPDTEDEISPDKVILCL

[2] = biological target: Protein cereblon/E3 ubiquitin-protein ligase Mdm2 (Homo sapiens) (UniProt Q00987+Q96SW2); test: Induction of CRBN-mediated MDM2 degradation in human HeLa cells at 10 uM incubated for 12 hrs by Western blot analysis; type: cell-based
Chain of Protein cereblon/E3 ubiquitin-protein ligase Mdm2 (Homo sapiens) (Q00987 whole entry, looked up): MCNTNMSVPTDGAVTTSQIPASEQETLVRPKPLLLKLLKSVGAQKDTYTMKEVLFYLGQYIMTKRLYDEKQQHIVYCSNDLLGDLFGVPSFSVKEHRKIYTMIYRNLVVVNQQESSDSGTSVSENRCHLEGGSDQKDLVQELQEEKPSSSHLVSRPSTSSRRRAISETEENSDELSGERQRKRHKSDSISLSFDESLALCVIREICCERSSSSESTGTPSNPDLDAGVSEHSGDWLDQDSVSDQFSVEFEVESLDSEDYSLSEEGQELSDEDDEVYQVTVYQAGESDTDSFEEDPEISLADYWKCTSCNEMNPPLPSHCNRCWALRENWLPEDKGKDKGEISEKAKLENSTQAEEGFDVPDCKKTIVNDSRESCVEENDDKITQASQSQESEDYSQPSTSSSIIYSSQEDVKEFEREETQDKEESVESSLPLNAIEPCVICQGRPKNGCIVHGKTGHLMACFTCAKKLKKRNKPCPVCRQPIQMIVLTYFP
Chain of Protein cereblon/E3 ubiquitin-protein ligase Mdm2 (Homo sapiens) (Q96SW2 whole entry, looked up): as the sequence (Q96SW2 whole entry, looked up) above

[3] = biological target: Protein cereblon/Bcl-2-like protein 1 (Homo sapiens) (UniProt Q07817+Q96SW2); test: Induction of CRBN-mediated Bcl-xl degradation in human HeLa cells at 10 uM incubated for 12 hrs by Western blot analysis; type: cell-based
Chain of Protein cereblon/Bcl-2-like protein 1 (Homo sapiens) (Q07817 whole entry, looked up, the tested form may be a part): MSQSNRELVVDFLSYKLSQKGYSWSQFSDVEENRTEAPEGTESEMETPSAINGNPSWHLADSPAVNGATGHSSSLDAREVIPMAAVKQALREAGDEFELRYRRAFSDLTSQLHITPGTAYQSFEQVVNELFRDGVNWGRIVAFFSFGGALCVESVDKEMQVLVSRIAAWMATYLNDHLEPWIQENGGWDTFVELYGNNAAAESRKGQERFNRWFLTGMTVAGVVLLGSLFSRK
Chain of Protein cereblon/Bcl-2-like protein 1 (Homo sapiens) (Q96SW2 whole entry, looked up, the tested form may be a part): as the sequence (Q96SW2 whole entry, looked up) above

[4] = biological target: Induced myeloid leukemia cell differentiation protein Mcl-1 (Homo sapiens, UniProt Q07820); test: Inhibition of biotinylated Bim peptide (81 to 106 residues) binding to His-tagged human Mcl-1 expressed in Escherichia coli BL21 (DE3) cells preincubated for 1 hr followed by biotinylated Bim peptide addition measured after 2 hrs by ELISA
Chain of Induced myeloid leukemia cell differentiation protein Mcl-1 (Q07820 whole entry, the tested form may be a part): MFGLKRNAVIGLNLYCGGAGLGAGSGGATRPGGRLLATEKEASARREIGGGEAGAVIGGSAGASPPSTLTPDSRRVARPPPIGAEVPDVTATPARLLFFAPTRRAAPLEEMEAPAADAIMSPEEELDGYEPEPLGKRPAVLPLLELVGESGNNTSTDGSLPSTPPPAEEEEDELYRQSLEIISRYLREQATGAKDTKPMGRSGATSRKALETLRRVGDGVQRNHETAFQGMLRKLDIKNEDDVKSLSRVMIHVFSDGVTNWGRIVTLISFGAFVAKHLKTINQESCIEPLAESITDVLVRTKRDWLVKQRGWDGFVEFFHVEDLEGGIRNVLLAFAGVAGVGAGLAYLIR
How it was run: (§1)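 Inhibitor serially diluted (100–0.1 µM) from 10 mM DMSO stock, preincubated 1 h with 200 nM His-tagged protein in PBS (final DMSO 4%), then added 2 h to streptavidin plates holding biotin-Bim (plated at 0.09 mg/mL). Incubations at 4 °C. Detection with HRP anti-His, TMB 30 min, H2SO4 stop, A450. IC50 averaged from three independent experiments, with SD.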

[5] = biological target: Apoptosis regulator Bcl-2 (Homo sapiens, UniProt P10415); test: Inhibition of biotinylated Bim peptide (81 to 106 residues) binding to His-tagged human Bcl-2 expressed in Escherichia coli BL21 (DE3) cells preincubated for 1 hr followed by biotinylated Bim peptide addition measured after 2 hrs by ELISA; how it was run: as §1
Chain of Apoptosis regulator Bcl-2 (P10415 whole entry, the tested form may be a part): as the sequence (P10415 whole entry, looked up) above

[6] = biological target: T2, Protein cereblon/Induced myeloid leukemia cell differentiation protein Mcl-1 (Homo sapiens, UniProt Q07820+Q96SW2); test: Induction of CRBN-mediated Mcl-1 degradation in human HeLa cells assessed as relative abundance at 10 uM after 12 hrs by Western blot analysis (reference value: 1); type: cell-based
T2 sequence (Q07820 whole entry, looked up): as the sequence (Q07820 whole entry, the tested form may be a part) above
T2 sequence (Q96SW2 whole entry, looked up): as the sequence (Q96SW2 whole entry, looked up) above

[7] = biological target: T2, Protein cereblon/Induced myeloid leukemia cell differentiation protein Mcl-1; test: Induction of CRBN-mediated Mcl-1 degradation in human HeLa cells assessed as relative abundance at 1 uM after 12 hrs by Western blot analysis (reference value: 1); type: cell-based
[8] = biological target: T1, Protein cereblon/Apoptosis regulator Bcl-2; test: Induction of CRBN-mediated Bcl-2 degradation in human HeLa cells assessed as relative abundance at 10 uM after 12 hrs by Western blot analysis (reference value: 1); type: cell-based
Target sequence in this assay (P10415 whole entry, looked up): as the sequence (P10415 whole entry, looked up) above
Target sequence in this assay (Q96SW2 whole entry, looked up): as the sequence (Q96SW2 whole entry, looked up) above

[9] = biological target: T1, Protein cereblon/Apoptosis regulator Bcl-2; test: Induction of CRBN-mediated Bcl-2 degradation in human HeLa cells assessed as relative abundance at 1 uM after 12 hrs by Western blot analysis (reference value: 1); type: cell-based
Target sequence in this assay (P10415 whole entry, looked up): as the sequence (P10415 whole entry, looked up) above
Target sequence in this assay (Q96SW2 whole entry, looked up): as the sequence (Q96SW2 whole entry, looked up) above

[10] = biological target: T1, Protein cereblon/Apoptosis regulator Bcl-2; test: Induction of CRBN-mediated Bcl-2 degradation in human HeLa cells after 12 hrs by Western blot analysis; type: cell-based
Target sequence in this assay (P10415 whole entry, looked up): as the sequence (P10415 whole entry, looked up) above
Target sequence in this assay (Q96SW2 whole entry, looked up): as the sequence (Q96SW2 whole entry, looked up) above

[11] = biological target: T1, Protein cereblon/Apoptosis regulator Bcl-2; test: Induction of CRBN-mediated Bcl-2 degradation in human HeLa cells assessed as reduction in Bcl-2 level at 1 uM after 12 hrs by Western blot analysis relative to control; type: cell-based; design: scale not given: the % may be the effect or the level left
Target sequence in this assay (P10415 whole entry, looked up): as the sequence (P10415 whole entry, looked up) above
Target sequence in this assay (Q96SW2 whole entry, looked up): as the sequence (Q96SW2 whole entry, looked up) above

[12] = biological target: T1, Protein cereblon/Apoptosis regulator Bcl-2; test: Induction of CRBN-mediated Bcl-2 degradation in human HeLa cells assessed as reduction in Bcl-2 level at 10 uM after 12 hrs by Western blot analysis relative to control; type: cell-based; design: scale not given: the % may be the effect or the level left
Target sequence in this assay (P10415 whole entry, looked up): as the sequence (P10415 whole entry, looked up) above
Target sequence in this assay (Q96SW2 whole entry, looked up): as the sequence (Q96SW2 whole entry, looked up) above

[13] = biological target: T1, Protein cereblon/Apoptosis regulator Bcl-2; test: Induction of CRBN-mediated Bcl-2 degradation in human HeLa cells assessed as relative abundance at 3 uM after 12 hrs by Western blot analysis (reference value: 1); type: cell-based
[14] = biological target: T1, Protein cereblon/Apoptosis regulator Bcl-2; test: Induction of CRBN-mediated Bcl-2 degradation in human HeLa cells assessed as relative abundance at 0.3 uM after 12 hrs by Western blot analysis (reference value: 1); type: cell-based
[15] = biological target: T2, Protein cereblon/Induced myeloid leukemia cell differentiation protein Mcl-1; test: Induction of CRBN-mediated Mcl-1 degradation in human HeLa cells assessed as relative abundance at 0.1 uM after 12 hrs by Western blot analysis (reference value: 1); type: cell-based
[16] = biological target: T1, Protein cereblon/Apoptosis regulator Bcl-2; test: Induction of CRBN-mediated Bcl-2 degradation in human HeLa cells assessed as relative abundance at 0.1 uM after 12 hrs by Western blot analysis (reference value: 1); type: cell-based
[17] = biological target: T2, Protein cereblon/Induced myeloid leukemia cell differentiation protein Mcl-1; test: Induction of CRBN-mediated Mcl-1 degradation in human HeLa cells assessed as relative abundance at 0.3 uM after 12 hrs by Western blot analysis (reference value: 1); type: cell-based
[18] = biological target: T2, Protein cereblon/Induced myeloid leukemia cell differentiation protein Mcl-1; test: Induction of CRBN-mediated Mcl-1 degradation in human HeLa cells assessed as relative abundance at 3 uM after 12 hrs by Western blot analysis (reference value: 1); type: cell-based
[19] = biological target: T2, Protein cereblon/Induced myeloid leukemia cell differentiation protein Mcl-1; test: Induction of CRBN-mediated Mcl-1 degradation in human HeLa cells assessed as relative abundance at 10 uM measured at 2 hrs by Western blot analysis (reference value: 1); type: cell-based
How it was run: (§2)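 HeLa cells in DMEM with 10% FBS, exposed to 10 µM compound over a 0–24 h time course. Mcl-1 and Bcl-2 detected by immunoblot (NP-40 lysis, BCA-equalized SDS-PAGE, PVDF, ECL) and quantified relative to DMSO control; mean ± s.d., n=3 independent samples.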

[20] = biological target: T1, Protein cereblon/Apoptosis regulator Bcl-2; test: Induction of CRBN-mediated Bcl-2 degradation in human HeLa cells at 10 uM by Western blot analysis; type: cell-based; conditions: TDE = time-dependent effect
[21] = biological target: T2, Protein cereblon/Induced myeloid leukemia cell differentiation protein Mcl-1; test: Induction of CRBN-mediated Mcl-1 degradation in human HeLa cells assessed as relative abundance at 10 uM measured at 4 hrs by Western blot analysis (reference value: 1); type: cell-based; how it was run: as §2
[22] = biological target: T2, Protein cereblon/Induced myeloid leukemia cell differentiation protein Mcl-1; test: Induction of CRBN-mediated Mcl-1 degradation in human HeLa cells assessed as relative abundance at 10 uM measured at 8 hrs by Western blot analysis (reference value: 1); type: cell-based; how it was run: as §2
[23] = biological target: T1, Protein cereblon/Apoptosis regulator Bcl-2; test: Induction of CRBN-mediated Bcl-2 degradation in human HeLa cells assessed as relative abundance at 10 uM measured at 20 hrs by Western blot analysis (reference value: 1); type: cell-based; how it was run: as §2
[24] = biological target: T2, Protein cereblon/Induced myeloid leukemia cell differentiation protein Mcl-1; test: Induction of CRBN-mediated Mcl-1 degradation in human HeLa cells assessed as relative abundance at 10 uM measured at 16 hrs by Western blot analysis (reference value: 1); type: cell-based; how it was run: as §2
[25] = biological target: T2, Protein cereblon/Induced myeloid leukemia cell differentiation protein Mcl-1; test: Induction of CRBN-mediated Mcl-1 degradation in human HeLa cells assessed as relative abundance at 10 uM measured at 20 hrs by Western blot analysis (reference value: 1); type: cell-based; how it was run: as §2
[26] = biological target: T2, Protein cereblon/Induced myeloid leukemia cell differentiation protein Mcl-1; test: Induction of CRBN-mediated Mcl-1 degradation in human HeLa cells assessed as relative abundance at 10 uM measured at 24 hrs by Western blot analysis (reference value: 1); type: cell-based; how it was run: as §2
[27] = biological target: T1, Protein cereblon/Apoptosis regulator Bcl-2; test: Induction of CRBN-mediated Bcl-2 degradation in human HeLa cells assessed as relative abundance at 10 uM measured at 2 hrs by Western blot analysis (reference value: 1); type: cell-based; how it was run: as §2
[28] = biological target: T1, Protein cereblon/Apoptosis regulator Bcl-2; test: Induction of CRBN-mediated Bcl-2 degradation in human HeLa cells assessed as relative abundance at 10 uM measured at 4 hrs by Western blot analysis (reference value: 1); type: cell-based; how it was run: as §2
[29] = biological target: T1, Protein cereblon/Apoptosis regulator Bcl-2; test: Induction of CRBN-mediated Bcl-2 degradation in human HeLa cells assessed as relative abundance at 10 uM measured at 8 hrs by Western blot analysis (reference value: 1); type: cell-based; how it was run: as §2
[30] = biological target: T1, Protein cereblon/Apoptosis regulator Bcl-2; test: Induction of CRBN-mediated Bcl-2 degradation in human HeLa cells assessed as relative abundance at 10 uM measured at 16 hrs by Western blot analysis (reference value: 1); type: cell-based; how it was run: as §2
[31] = biological target: T1, Protein cereblon/Apoptosis regulator Bcl-2; test: Induction of CRBN-mediated Bcl-2 degradation in human HeLa cells assessed as relative abundance at 10 uM measured at 24 hrs by Western blot analysis (reference value: 1); type: cell-based; how it was run: as §2
[32] = biological target: T1, Protein cereblon/Apoptosis regulator Bcl-2; test: Induction of CRBN-mediated Bcl-2 degradation in human HeLa cells measured at 12 hrs by Western blot analysis; type: cell-based
Target sequence in this assay (P10415 whole entry): as the sequence (P10415 whole entry, looked up) above
Target sequence in this assay (Q96SW2 whole entry): as the sequence (Q96SW2 whole entry, looked up) above

HeLa = test: Induction of CRBN-mediated tubulin degradation in human HeLa cells at 10 uM incubated for 12 hrs by Western blot analysis; type: cell-based
How it was run: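 HeLa cells (DMEM, 10% FBS, 37 °C, 5% CO2) treated 12 h with compound (10 µM, or 0–10 µM gradient; time course 0–24 h at 10 µM). Lysis in NP-40 buffer with protease inhibitors, equal protein loaded for SDS-PAGE and immunoblotting. Bands quantified relative to DMSO control. n=3 independent samples.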

[33] = biological target: T1, Protein cereblon/Apoptosis regulator Bcl-2; test: Induction of CRBN-mediated Bcl-2 degradation in human HeLa cells at 10 uM pretreated with proteasome inhibitor MG-132 followed by compound addition by Western blot analysis; type: cell-based
[34] = biological target: T1, Protein cereblon/Apoptosis regulator Bcl-2; test: Induction of CRBN-mediated Bcl-2 degradation in human HeLa cells at 10 uM pretreated with Bcl-2 inhibitor Nap-1 followed by compound addition by Western blot analysis; type: cell-based
[35] = biological target: T1, Protein cereblon/Apoptosis regulator Bcl-2; test: Induction of CRBN-mediated Bcl-2 degradation in human HeLa cells at 10 uM pretreated with CRBN inhibitor pomalidomide followed by compound addition by Western blot analysis; type: cell-based
[36] = biological target: T1, Protein cereblon/Apoptosis regulator Bcl-2; test: Protac activity at CRBN/Bcl-2 in human HeLa cell lysates assessed as ternary complex formation by Western blot analysis based pull-down assay; type: subcellular; conditions: Lysate
How it was run: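 HeLa lysate (25×10^6 cells, 1% Triton X-100 IP buffer), 1 mg total protein, incubated overnight with 1 µg CRBN antibody across a compound concentration gradient. Capture on protein A+G agarose, three Triton washes, boiled in loading buffer. Mcl-1, Bcl-2 and CRBN detected by immunoblotting. n=3 independent samples.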

Activity [1]: inactive
SMILES: CN1C(=O)CCC(N2C(=O)c3cccc(NCCOCCOCCNC(=O)CCCCC(=O)NCCN4C(=O)c5cccc6c(Sc7ccc(Br)cc7)ccc(c56)C4=O)c3C2=O)C1=O (configuration not stated)

Activity [2]: inactive
Activity [3]: inactive
pIC50 [4]: 4.93
pIC50 [5]: 5.31
fold change (FC) [6]: 0.9 to 1
fold change (FC) [7]: 1
fold change (FC) [8]: 0.1
fold change (FC) [9]: 0.9
Activity [10]: Dose-dependent effect
Activity [11]: 10%
Activity [12]: 90%
fold change (FC) [13]: 0.5
fold change (FC) [14]: 0.9
fold change (FC) [15]: 1
fold change (FC) [16]: 1
fold change (FC) [17]: 1
fold change (FC) [18]: 1.2
fold change (FC) [19]: 1.1
Activity [20]: Tde
fold change (FC) [21]: 1
fold change (FC) [22]: 1
fold change (FC) [23]: 1
fold change (FC) [24]: 1.1
fold change (FC) [25]: 1
fold change (FC) [26]: 0.8
fold change (FC) [27]: 0.8
fold change (FC) [28]: 0.6
fold change (FC) [29]: 0.3
fold change (FC) [30]: 0.7
fold change (FC) [31]: 1
DC50 [32]: 3 µM
Activity [33]: inactive
Activity [34]: inactive
Activity [35]: inactive
Activity [36]: Dose-dependent effect
SMILES: O=C(CCCCC(=O)NCCN1C(=O)c2cccc3c(Sc4ccc(Br)cc4)ccc(c23)C1=O)NCCOCCOCCNc1cccc2c1C(=O)N(C1CCC(=O)NC1=O)C2=O (configuration not stated)
Activity (HeLa): inactive
